Laboratory results as given in ChEMBL document CHEMBL5303300, “EUbOPEN Chemogenomics Library - Multiplex” (2023).
Where “and” joins values, the source holds several entries; their conditions need not be identical. Equal values may be shown once.

Test system: Fibroblast
Assay: Multiplex assay against human fibroblast
Assay type: toxicity, cell-based
Conditions: number of replicates 2
Outline: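 On a CQ1 microscope at 37°C and 5% CO2, live cells were imaged after compound addition. They had been stained at seeding with Hoechst33342, BioTracker Green Microtubule Cytoskeleton Dye, MitoTracker Red and Annexin V Alexa Fluor 680. CellPathfinder machine-learning gating assigned cells to Hoechst high-intensity objects or normal cells, normal cells to healthy, pyknosed or fragmented nuclei, and pyknosed cells to mitotic or apoptotic. Tubulin, mitochondrial-mass and membrane-permeability phenotypes are per cents of healthy-nucleus cells.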

[1] = 12 h, 1 µM, compound concentration 1 uM
[2] = 12 h, 10 µM, compound concentration 10 uM
[3] = 24 h, 1 µM, compound concentration 1 uM
[4] = 24 h, 10 µM, compound concentration 10 uM
[5] = 48 h, 1 µM, compound concentration 1 uM
[6] = 48 h, 10 µM, compound concentration 10 uM

## Cc1cc(C2CCCNC2)ccc1Nc1ncc(Br)c(NCc2cccc3c2C(C)(C)C(=O)N3)n1 (stereo unspecified)
[1]
  Population Apoptotic (%): 58% and 42%
  Population Fragmented Nuclei (%): 10%
  Population Healthy Nuclei (%): 61% and 64%
  Population Hoechst High Intensity Objects (%): 0%
  Population Membrane Permeable-Phenotype (%): 13% and 5%
  Population Mitochondria Different-Phenotype (%): 5% and 3%
  Population Mitotic Cells (%): 42% and 57%
  Population Normal (%): 99% and 100%
  Population Pyknosed Nuclei (%): 27% and 25%
  Population Tubulin-Different-Phenotype (%): 50% and 49%
  Total Cell Count: 184 and 193
[2]
  Population Apoptotic (%): 40% and 38%
  Population Fragmented Nuclei (%): 29% and 27%
  Population Healthy Nuclei (%): 59% and 56%
  Population Hoechst High Intensity Objects (%): 1% and 0%
  Population Membrane Permeable-Phenotype (%): 9% and 11%
  Population Mitochondria Different-Phenotype (%): 2% and 5%
  Population Mitotic Cells (%): 60% and 61%
  Population Normal (%): 98% and 99%
  Population Pyknosed Nuclei (%): 10% and 15%
  Population Tubulin-Different-Phenotype (%): 82% and 69%
  Total Cell Count: 382 and 328
[3]
  Population Apoptotic (%): 57% and 62%
  Population Fragmented Nuclei (%): 8% and 14%
  Population Healthy Nuclei (%): 71% and 60%
  Population Hoechst High Intensity Objects (%): 0%
  Population Membrane Permeable-Phenotype (%): 3% and 7%
  Population Mitochondria Different-Phenotype (%): 6% and 12%
  Population Mitotic Cells (%): 42% and 38%
  Population Normal (%): 100% and 99%
  Population Pyknosed Nuclei (%): 20% and 25%
  Population Tubulin-Different-Phenotype (%): 43% and 46%
  Total Cell Count: 198 and 199
[4]
  Population Apoptotic (%): 65% and 74%
  Population Fragmented Nuclei (%): 17% and 10%
  Population Healthy Nuclei (%): 59% and 62%
  Population Hoechst High Intensity Objects (%): 1% and 0%
  Population Membrane Permeable-Phenotype (%): 7% and 2%
  Population Mitochondria Different-Phenotype (%): 21% and 31%
  Population Mitotic Cells (%): 34% and 25%
  Population Normal (%): 98% and 99%
  Population Pyknosed Nuclei (%): 22% and 27%
  Population Tubulin-Different-Phenotype (%): 86% and 79%
  Total Cell Count: 279 and 234
[5]
  Population Apoptotic (%): 70% and 65%
  Population Fragmented Nuclei (%): 11% and 16%
  Population Healthy Nuclei (%): 73% and 63%
  Population Hoechst High Intensity Objects (%): 0%
  Population Membrane Permeable-Phenotype (%): 3%
  Population Mitochondria Different-Phenotype (%): 3% and 9%
  Population Mitotic Cells (%): 29% and 34%
  Population Normal (%): 100%
  Population Pyknosed Nuclei (%): 15% and 20%
  Population Tubulin-Different-Phenotype (%): 39% and 30%
  Total Cell Count: 180 and 175
[6]
  Population Apoptotic (%): 93% and 96%
  Population Fragmented Nuclei (%): 11% and 16%
  Population Healthy Nuclei (%): 40% and 48%
  Population Hoechst High Intensity Objects (%): 6% and 2%
  Population Mitochondria Different-Phenotype (%): 53% and 52%
  Population Mitotic Cells (%): 6% and 3%
  Population Normal (%): 93% and 97%
  Population Pyknosed Nuclei (%): 48% and 34%
  Population Tubulin-Different-Phenotype (%): 83% and 78%
  Total Cell Count: 164 and 169

## COc1nc2ccc([C@@](O)(c3ccc(Cl)cc3)c3cncn3C)cc2c(Cl)c1Cc1ccc(-n2cccn2)cc1 [JNJ-53721590]
[1]
  Population Apoptotic (%): 30%
  Population Fragmented Nuclei (%): 6% and 11%
  Population Healthy Nuclei (%): 68% and 55%
  Population Hoechst High Intensity Objects (%): 0%
  Population Membrane Permeable-Phenotype (%): 9% and 11%
  Population Mitochondria Different-Phenotype (%): 2% and 1%
  Population Mitotic Cells (%): 69%
  Population Normal (%): 100%
  Population Pyknosed Nuclei (%): 24% and 32%
  Population Tubulin-Different-Phenotype (%): 38% and 37%
  Total Cell Count: 210 and 189
[2]
  Population Apoptotic (%): 37% and 45%
  Population Fragmented Nuclei (%): 14% and 7%
  Population Healthy Nuclei (%): 63% and 67%
  Population Hoechst High Intensity Objects (%): 0%
  Population Membrane Permeable-Phenotype (%): 20%
  Population Mitochondria Different-Phenotype (%): 5% and 3%
  Population Mitotic Cells (%): 62% and 55%
  Population Normal (%): 99% and 100%
  Population Pyknosed Nuclei (%): 21% and 24%
  Population Tubulin-Different-Phenotype (%): 73%
  Total Cell Count: 206 and 241
[3]
  Population Apoptotic (%): 62% and 56%
  Population Fragmented Nuclei (%): 6% and 14%
  Population Healthy Nuclei (%): 68% and 62%
  Population Hoechst High Intensity Objects (%): 0%
  Population Membrane Permeable-Phenotype (%): 3% and 10%
  Population Mitochondria Different-Phenotype (%): 2% and 9%
  Population Mitotic Cells (%): 37% and 43%
  Population Normal (%): 100%
  Population Pyknosed Nuclei (%): 25% and 23%
  Population Tubulin-Different-Phenotype (%): 31% and 37%
  Total Cell Count: 199 and 197
[4]
  Population Apoptotic (%): 51% and 70%
  Population Fragmented Nuclei (%): 20% and 12%
  Population Healthy Nuclei (%): 62% and 60%
  Population Hoechst High Intensity Objects (%): 0%
  Population Membrane Permeable-Phenotype (%): 9% and 6%
  Population Mitochondria Different-Phenotype (%): 18% and 20%
  Population Mitotic Cells (%): 48% and 29%
  Population Normal (%): 100% and 99%
  Population Pyknosed Nuclei (%): 16% and 27%
  Population Tubulin-Different-Phenotype (%): 75% and 69%
  Total Cell Count: 218 and 241
[5]
  Population Apoptotic (%): 85% and 72%
  Population Fragmented Nuclei (%): 10% and 13%
  Population Healthy Nuclei (%): 72% and 67%
  Population Hoechst High Intensity Objects (%): 0%
  Population Membrane Permeable-Phenotype (%): 3% and 2%
  Population Mitochondria Different-Phenotype (%): 0% and 1%
  Population Mitotic Cells (%): 14% and 27%
  Population Normal (%): 100%
  Population Pyknosed Nuclei (%): 17% and 19%
  Population Tubulin-Different-Phenotype (%): 20% and 15%
  Total Cell Count: 205
[6]
  Population Apoptotic (%): 87%
  Population Fragmented Nuclei (%): 26% and 18%
  Population Healthy Nuclei (%): 64%
  Population Hoechst High Intensity Objects (%): 0%
  Population Membrane Permeable-Phenotype (%): 1% and 2%
  Population Mitochondria Different-Phenotype (%): 7% and 8%
  Population Mitotic Cells (%): 12%
  Population Normal (%): 99% and 100%
  Population Pyknosed Nuclei (%): 9% and 16%
  Population Tubulin-Different-Phenotype (%): 63% and 53%
  Total Cell Count: 247 and 282
